Screening results deposited in PubChem BioAssay by several laboratories.
ABHD5 PLIN5 PPI – ABHD5-PLIN5 interaction inhibitors, primary screen, cell lysate, split luciferase complementation, luminescence; Split G. princeps luciferase complementation, 4 h; inhibition, % at 4 µM; 360,000 tested, 0.78% active; Perilipin-5 (Homo sapiens) + 1-acylglycerol-3-phosphate O-acyltransferase ABHD5 (Homo …;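 active = inhibition above the mean inhibition across every tested compound plus 3 SD, cut at about 22% in these data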;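 also: 0% = DMSO only wells and the 100% control is not disclosed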
MC4R antagonist – MC4R antagonists of cAMP signaling, primary screen, cell-based, TR-FRET, antagonist arm of biased-ligand search | 360,000 tested, 0.48% active | MC4R-expressing cells, MTII-stimulated cAMP, LANCE TR-FRET | inhibition, % at 6.5 µM;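 active = inhibition above its plate's cutoff, the mean of tested wells on that plate plus 3 SD, cut at about 29% in these data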;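 also: 0% = Melanotan II alone and 100% = Melanotan II plus saturating MCL0020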
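Assay system: human MC4R-expressing U2OS cells; reagent: Melanotan II stimulation of cells; dosing: 6.5 µM single dose; timing: compound 30 min, challenge 1 h, detection 1 h; signal: TR-FRET cAMP assay; replicates: one well per compound, no replicates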
Beta2AR agonist – beta2AR agonists driving receptor internalization, primary screen, cell-based, FAP fluorogen, flow cytometry | response, % (no concentration beside the values) | 340,000 tested, 0.43% active | Am2.2-beta2AR cells | AID 504454, 2011 | Beta-2 adrenergic receptor (Homo sapiens), P07550;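 active = response above a set limit, near 3 SD of response in nonfluorescent compounds, cut at about 42% in these data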
Target sequence (P07550 whole entry, looked up): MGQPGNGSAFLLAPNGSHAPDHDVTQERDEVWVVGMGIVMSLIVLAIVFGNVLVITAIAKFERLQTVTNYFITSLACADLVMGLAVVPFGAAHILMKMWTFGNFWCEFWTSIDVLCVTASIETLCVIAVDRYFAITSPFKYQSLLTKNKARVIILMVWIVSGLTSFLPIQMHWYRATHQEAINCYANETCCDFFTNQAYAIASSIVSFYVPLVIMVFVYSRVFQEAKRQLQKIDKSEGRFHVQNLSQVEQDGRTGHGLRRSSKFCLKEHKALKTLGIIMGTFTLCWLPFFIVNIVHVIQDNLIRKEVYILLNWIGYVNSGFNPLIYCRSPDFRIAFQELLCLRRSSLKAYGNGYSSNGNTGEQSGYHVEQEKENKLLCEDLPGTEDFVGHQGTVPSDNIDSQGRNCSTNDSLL
PfGluPho inh – PfG6PD enzyme inhibitors, primary screen, biochemical, fluorescence intensity, uHTS; 350,000 tested, 0.78% active; inhibition, % at 20 µM; PfGluPho enzyme, NADPH resazurin-diaphorase fluorescence; glucose-6-phosphate dehydrogenase-6-phosphogluconolactonase (Plasmodium falciparum 3D7); AID 504690, 2011;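 active = inhibition reaching at least a set limit at 20 µM in the primary screen, cut at about 59% in these data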;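 also: 0% = DMSO wells with substrate and 100% = DMSO wells lacking glucose-6-phosphate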
MC4R ag barr – MC4R agonists recruiting beta-arrestin, primary screen, cell-based, luminescence, agonist arm of biased-ligand search | Melanocortin receptor 4 (Homo sapiens), P32245 | U2OS MC4R beta-arrestin complementation; percent of melanotan II response, DMSO zero | activation, % at 8.9 µM | 360,000 tested, 0.98% active | AID 540308, 2011;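 active = activation above a per-plate cutoff, the mean activation of sample wells on that plate plus 3 SD, cut at about 8% in these data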
ABHD5 PLIN5 conf – ABHD5-PLIN5 interaction inhibitors, confirmation, biochemical, luminescence; shares compounds with ABHD5 PLIN5 PPI; inhibition, % at 4 µM; 2,200 tested, 67% active; AID 651612, 2012; in the data active = inhibition above about 23%;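 also: 0% = DMSO vehicle wells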
HNF4 split-luc – HNF4 dimerization inhibitors, counter-screen for ABHD5-PLIN5 interaction inhibitor project, biochemical, split-luciferase complementation, luminescence. shares compounds with ABHD5 PLIN5 PPI. inhibition, % at 4 µM. 2,200 tested, 77% active;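 active = mean inhibition across replicate wells exceeding the computed hit threshold, cut at about 13% in these data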;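 also: light from luciferase halves that rejoin when HNF4 fusion proteins dimerize; 0% = DMSO only wells and the 100% control is not given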
Numbers without * were called inactive; · = no result given. Compounds with a hit are over-represented: about 3% of the library has one in this group of screens.

SMILES	ABHD5 PLIN5 PPI	MC4R antagonist	Beta2AR agonist	PfGluPho inh	MC4R ag barr	ABHD5 PLIN5 conf	HNF4 split-luc
CC1CN(c2cc(=O)n(-c3ccccc3)c(=O)[nH]2)CC(C)O1 (configuration not stated)	36*	0	0	7	-1	3	0
CCC(C)C(NC(=O)c1ccccc1)C(=O)N1CCN(C(=O)c2ccccc2)CC1 (configuration not stated)	-5	15	·	-16	-2	·	·
CCOC(=O)C1CCCCN1C(=O)/C(=C/c1ccc(OC)cc1)c1ccc(OC)c(OC)c1 (configuration not stated)	24*	5	1	23	-2	-4	0
CCOC(=O)Cc1csc(NC(=O)NC2(C(F)(F)F)Oc3ccc(Cl)cc3O2)n1 (configuration not stated)	25*	17	6	26	6	54*	60*
CC(C)C[C@H]1CNC(=S)N1C[C@H]1CCCN1C[C@H](CC(C)C)N1C[C@H](Cc2ccc(O)cc2)N(CCc2ccccc2)C1=S	26*	·	·	·	·	3	11
C=C1C(=O)[C@]23C[C@H]1CCC2[C@]1(C)C(=O)CC[C@@](C)(C(=O)O)C1C[C@@H]3O (some centres not stated)	46*	·	·	·	·	41*	100*
CC(C)SC1=NC(C)(C)C=C(/C=C/c2ccc(Cl)cc2Cl)N1	39*	4	-2	23	-1	25*	31*
COc1ccc(S(=O)(=O)Nc2c(C(=O)O)[nH]c3ccccc23)c(OC)c1	-4	-6	5	-17	-2	·	·
Cc1oc(-c2ccc(Cl)cc2)cc1-c1nn2c(-c3ccoc3C)nnc2s1	24*	28	11	31	1	13	17*
O=C(NNC(=S)NCc1ccc(Cl)cc1)c1ccc2c(c1)OCO2	-6	0	-2	11	-2	·	·
CCCCn1c(O)c2n(c1=O)Cc1ccccc1N=C2c1ccc(C)cc1	-12	·	·	·	·	·	·
COc1ccccc1N1C(=O)c2ccc(C(=O)Nc3cccc(C(C)=O)c3)cc2C1=O	-9	8	1	11	-3	·	·
COC(=O)c1ccc(-n2c(C)cc(C(=O)CSc3cccc[n+]3[O-])c2C)cc1	5	-5	3	11	0	·	·
COc1ccc(C)cc1S(=O)(=O)N(C)CC(=O)N1CCCC1	3	5	-5	-4	-1	·	·
COc1cccc(Nc2nc(C(N)Cc3ccccc3)cs2)n1 (configuration not stated)	-12	-16	·	·	1	·	·
O=C(Nc1cccc(F)c1)/C(=C\c1ccco1)NC(=O)c1ccco1	27*	1	5	10	1	3	0
CCCCOc1ccc(C(=O)C(CN2CCOCC2)c2ccccc2)cc1 (configuration not stated)	4	6	-9	12	0	·	·
CN(C)Cc1ccccc1Cc1ccccc1	-2	5	1	-13	0	·	·
O=C(/C=C/c1ccccc1)COC(=O)c1ccccc1	59*	2	10	11	-2	80*	92*
O=C(NC1CCCCC1)C(c1ccc(C(F)(F)F)cc1)n1c(=O)c(-c2ccco2)nc2ccccc21 (configuration not stated)	85*	·	·	·	·	90*	13*
CCOC(=O)C[C@H]1c2ccccc2S(=O)(=O)N1c1cccc(OC)c1	-2	11	-3	9	0	·	·
COc1ccc(NC(=S)NC(NC(=O)c2ccccc2Cl)C(Cl)(Cl)Cl)c([N+](=O)[O-])c1 (configuration not stated)	-10	-6	12	11	-6	·	·
CC(=Nc1ccccc1)C1=C(O)C(Cc2ccc(O)cc2)NC1=O (configuration not stated)	-2	-18	19	2	0	·	·
CCOc1ccccc1CN1CCN(Cc2[nH]c3ccccc3c2C)CC1CCO (configuration not stated)	27*	7	24	-5	4	7	-1
Cc1c(NC(=O)c2ccc([N+](=O)[O-])o2)cccc1-c1nc2ncccc2o1	-7	8	26	11	0	·	·
SMILES	ABHD5 PLIN5 PPI	MC4R antagonist	Beta2AR agonist	PfGluPho inh	MC4R ag barr	ABHD5 PLIN5 conf	HNF4 split-luc
CCOc1ccc(CCNC(=O)COC(=O)COc2ccc(C#N)cc2)cc1OCC	2	10	-3	1	3	·	·
O=C(Cn1cnc(S(=O)(=O)N2CCOCC2)c1)Nc1ccc(OC(F)(F)F)cc1	-7	2	-2	6	-1	·	·
Cc1cc(N(CCO)CCO)ccc1N=Nc1cc(F)ccc1F	31*	3	-2	9	-4	22*	17*
O=C(O)CN1C(=O)C=CC1=O	66*	6	·	10	-1	47*	104*
Cc1ccc(O)c(NC(=O)c2cc(C)no2)c1	6	10	-1	2	-1	·	·
CC(C)(C)c1ccc(/C=C/C(=O)c2ccc(NC3=NCCCS3)cc2)cc1	50*	19	8	11	-1	57*	38*
CCCC(=O)N1CCCC(c2cc(C(=O)Nc3ccccc3)no2)C1 (configuration not stated)	-10	5	·	·	-2	·	·
Cc1ccc(-c2ccc(CCC(=O)O)o2)cc1	28*	5	7	6	3	13	44*
Cc1ccc(C(=O)/C=C/c2ccc(F)cc2)o1	42*	-8	10	11	2	62*	47*
CCOc1cc(/C=C(/C#N)c2nc3ccccc3[nH]2)ccc1Oc1ccc([N+](=O)[O-])cn1	-5	-5	-21	-8	3	·	·
O=C(COC(=O)/C=C/c1ccc(C(F)(F)F)cc1)NCc1ccco1	-2	5	-4	-2	-3	·	·
Cc1cccc(NC(=O)C2(c3ccccc3)CCOCC2)c1	6	-1	-6	0	-1	·	·
